ChEMBL document CHEMBL3758096, “1-[3-(2-Hydroxyethylsulfanyl)propanoyl]-3,5-bis(benzylidene)-4-piperidones: A novel cluster of P-glycoprotein dependent multidrug resistance modulators” (Bioorg Med Chem Lett, 2016)

Experiments:
[1] = molecular target: T1, ATP-dependent translocase ABCB1 (Homo sapiens, UniProt P08183); experiment: Inhibition of human MDR1 transfected in mouse L5178Y cells assessed as fluorescence activity ratio at 4 ug/ml after 10 mins by rhodamine 123 dye based fluorescence analysis; format: cell-based
[2] = molecular target: T1, ATP-dependent translocase ABCB1; experiment: Inhibition of human MDR1 transfected in mouse L5178Y cells assessed as fluorescence activity ratio at 40 ug/ml after 10 mins by rhodamine 123 dye based fluorescence analysis; format: cell-based
[3] = molecular target: T1, ATP-dependent translocase ABCB1; experiment: Ratio of human MDR1 modulation transfected in mouse L5178Y cells at 40 ug/ml to human MDR1 modulation transfected in mouse L5178Y cells at 4 ug/ml; format: cell-based
[4] = Cytotoxicity against human HSC2 cells after 48 hrs by MTT assay; format: functional; conditions: HSC-2, 48 h, pooled result: one value given for 3 cell lines, strains, targets or settings
Outline: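 Compounds were incubated with cells at 37 °C for 48 hr. HSC-2 and HSC-4 squamous carcinoma cells were grown in supplemented DMEM, and viability was read by MTT. HL-60 promyelocytic leukemia cells were grown in supplemented RPMI1640, and viability was read by trypan blue exclusion. CC50 is the concentration killing 50% of cells, reported as an average.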

[5] = molecular target: T1, ATP-dependent translocase ABCB1; experiment: Potency index, ratio of compound activity to verapamil hydrochloride activity for human MDR1 modulation transfected in mouse L5178Y cells at 4 ug/ml; format: cell-based

T1 sequence (P08183 whole entry): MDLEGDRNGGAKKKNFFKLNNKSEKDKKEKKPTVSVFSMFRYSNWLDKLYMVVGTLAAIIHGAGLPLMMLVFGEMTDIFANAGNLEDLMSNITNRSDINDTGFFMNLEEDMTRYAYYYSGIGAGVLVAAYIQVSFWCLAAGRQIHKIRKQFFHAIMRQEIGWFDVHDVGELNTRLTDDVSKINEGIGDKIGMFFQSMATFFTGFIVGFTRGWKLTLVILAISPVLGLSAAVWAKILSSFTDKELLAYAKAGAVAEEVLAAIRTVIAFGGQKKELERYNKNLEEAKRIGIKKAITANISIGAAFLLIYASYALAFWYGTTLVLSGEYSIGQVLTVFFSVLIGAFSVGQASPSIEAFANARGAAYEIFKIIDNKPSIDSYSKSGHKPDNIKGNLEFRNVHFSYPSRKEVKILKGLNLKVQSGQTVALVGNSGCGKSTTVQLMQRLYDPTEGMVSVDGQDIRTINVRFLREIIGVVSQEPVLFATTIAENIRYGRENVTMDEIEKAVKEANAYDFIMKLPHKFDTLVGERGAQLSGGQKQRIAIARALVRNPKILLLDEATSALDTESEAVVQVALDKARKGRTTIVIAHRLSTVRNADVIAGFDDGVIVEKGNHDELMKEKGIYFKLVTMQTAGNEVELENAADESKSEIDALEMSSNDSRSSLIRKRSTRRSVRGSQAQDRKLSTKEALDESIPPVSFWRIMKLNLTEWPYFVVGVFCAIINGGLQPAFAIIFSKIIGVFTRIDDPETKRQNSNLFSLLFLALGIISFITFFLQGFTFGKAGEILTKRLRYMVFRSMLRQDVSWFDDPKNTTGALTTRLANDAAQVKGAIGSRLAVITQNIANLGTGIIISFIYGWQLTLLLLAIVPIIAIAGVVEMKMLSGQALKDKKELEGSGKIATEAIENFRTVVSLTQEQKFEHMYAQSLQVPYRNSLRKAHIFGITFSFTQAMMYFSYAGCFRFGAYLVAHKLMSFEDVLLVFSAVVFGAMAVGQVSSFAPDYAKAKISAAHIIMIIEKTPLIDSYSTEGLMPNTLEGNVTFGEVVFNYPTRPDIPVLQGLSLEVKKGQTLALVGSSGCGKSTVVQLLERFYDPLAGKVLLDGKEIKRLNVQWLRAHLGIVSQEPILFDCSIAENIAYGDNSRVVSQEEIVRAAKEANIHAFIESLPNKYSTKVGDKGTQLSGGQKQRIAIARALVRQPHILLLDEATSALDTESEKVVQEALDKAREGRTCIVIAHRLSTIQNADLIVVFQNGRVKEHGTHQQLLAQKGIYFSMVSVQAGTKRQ

Ratio [1] | Ratio [2] | Ratio [3] | Ratio [5] | Structure (SMILES) | CC50 [4] [µM]
4.71 | 42.4 | 9 | – | O=C1/C(=C/c2ccccc2)CN(C(=O)CCSCCO)C/C1=C\c1ccccc1 | 1.53
55.4 | 44.4 | 0.8 | – | Cc1ccc(/C=C2\CN(C(=O)CCSCCO)C/C(=C\c3ccc(C)cc3)C2=O)cc1 | 1.56
37.1 | 85.1 | 2.29 | 9 | COc1ccc(/C=C2\CN(C(=O)CCSCCO)C/C(=C\c3ccc(OC)cc3)C2=O)cc1 | 2.67
49.2 | 45 | 0.92 | – | O=C1/C(=C/c2ccc(Cl)cc2)CN(C(=O)CCSCCO)C/C1=C\c1ccc(Cl)cc1 | 0.66
8.86 | 20 | 2.26 | – | O=C1/C(=C/c2ccc([N+](=O)[O-])cc2)CN(C(=O)CCSCCO)C/C1=C\c1ccc([N+](=O)[O-])cc1 | 0.39
1.14 | 1.71 | 1.5 | – | O=C1/C(=C/c2ccc([N+](=O)[O-])cc2)CN(C(=O)CCSCCS(=O)(=O)O)C/C1=C\c1ccc([N+](=O)[O-])cc1 | 4.73
1.2 | 1.6 | 1.33 | – | Cc1ccc(/C=C2\CN(C(=O)CCSCCS(=O)(=O)O)C/C(=C\c3ccc(C)cc3)C2=O)cc1 | 126
1.27 | 3.23 | 2.54 | – | COc1ccc(/C=C2\CN(C(=O)CCSCCS(=O)(=O)O)C/C(=C\c3ccc(OC)cc3)C2=O)cc1 | 91.7
1.14 | 1.71 | 1.5 | – | O=C1/C(=C/c2ccc(Cl)cc2)CN(C(=O)CCSCCS(=O)(=O)O)C/C1=C\c1ccc(Cl)cc1 | 29.7
1.14 | 1.2 | 1.05 | – | O=C1/C(=C/c2ccccc2)CN(C(=O)CCSCCS(=O)(=O)O)C/C1=C\c1ccccc1 | 154
18.9 | 126 | 6.67 | – | COc1ccc(/C=C2\CN(C(=O)CCSCCS)C/C(=C\c3ccc(OC)cc3)C2=O)cc1 | 3.37
– | – | – | – | N[C@@H](Cc1ccc(N(CCCl)CCCl)cc1)C(=O)O | 14
